Data set [1] can be described thus: Stability of the compound in fresh cell medium at 100 uM after 120 mins. Format: physicochemical. To be noted: 2 h. The method in brief:
(§1)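 MCF-7 cells were exposed to 100 μM compound for 0–360 min. Medium and acetonitrile-treated washed cells were collected separately at each time point. Compound spiked into fresh cell-free medium and handled the same way served as control. Samples were centrifuged and quantified by reversed-phase HPLC.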

Data set [2] has as its target NAD-dependent protein deacetylase sirtuin-1 (Homo sapiens, UniProt Q96EB6, V445A). Put plainly: Activation of SIRT1 V445A mutant (unknown origin). The method in brief: (§2)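 His-tagged SIRT1 Q345A or V445A mutants were made by site-directed mutagenesis and expressed in E. coli, Ni-NTA purified. They were assayed under the same screening conditions as wild type: 750 μM NAD⁺, 31.25 μM ac-RHKK_ac-AMC, pH 8.0 Tris buffer, trypsin release of AMC, ex 340 / em 490 nm. Compounds came from 3-fold DMSO dilutions. EC1.5 (50% activity increase) was taken from a dose–response fit.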

The test system of data set [3] is NAD-dependent protein deacetylase sirtuin-1 (Homo sapiens), Q96EB6 [UNDEFINED MUTATION]. The data set is described as follows: Ratio of EC50 for SIRT1 V445A mutant (unknown origin) to EC50 for wild type SIRT1 (unknown origin).
Data set [4] addresses NAD-dependent protein deacetylase sirtuin-1 (Homo sapiens, UniProt Q96EB6, Q345A). The data set is described as follows: Activation of SIRT1 Q345A mutant (unknown origin). The method in brief:
as §2

Data set [5] is described as follows: Stability of the compound in cultured medium assessed as compound remaining at 100 uM after 30 mins. The class given is physicochemical. To be noted: 6 h, in the assay text read “after 6 hrs” for “after 30 mins”. The method in brief: as §1
Data set [6] has as its target T1, NAD-dependent protein deacetylase sirtuin-1 (Homo sapiens) (UniProt Q96EB6).
T1 sequence (whole entry): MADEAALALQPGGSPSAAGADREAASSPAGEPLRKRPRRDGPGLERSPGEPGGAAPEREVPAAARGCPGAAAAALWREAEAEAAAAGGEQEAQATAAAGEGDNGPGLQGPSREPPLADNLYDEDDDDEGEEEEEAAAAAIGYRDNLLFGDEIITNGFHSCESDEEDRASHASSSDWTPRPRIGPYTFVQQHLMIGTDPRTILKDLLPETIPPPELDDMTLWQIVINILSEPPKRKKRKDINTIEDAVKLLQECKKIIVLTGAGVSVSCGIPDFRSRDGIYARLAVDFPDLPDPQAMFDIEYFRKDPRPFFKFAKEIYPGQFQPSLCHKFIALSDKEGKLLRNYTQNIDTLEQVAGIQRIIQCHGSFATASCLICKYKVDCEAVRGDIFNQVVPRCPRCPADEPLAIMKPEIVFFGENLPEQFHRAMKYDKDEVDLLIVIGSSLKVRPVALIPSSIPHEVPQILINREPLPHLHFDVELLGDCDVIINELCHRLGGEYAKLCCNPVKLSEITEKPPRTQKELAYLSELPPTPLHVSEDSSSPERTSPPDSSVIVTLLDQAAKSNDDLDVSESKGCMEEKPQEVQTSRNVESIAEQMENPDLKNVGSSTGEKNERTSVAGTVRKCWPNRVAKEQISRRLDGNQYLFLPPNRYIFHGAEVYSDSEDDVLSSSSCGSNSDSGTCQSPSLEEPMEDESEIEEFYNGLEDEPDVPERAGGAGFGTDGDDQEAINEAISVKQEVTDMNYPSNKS
The data set is described as follows: Activation of N-terminal His6-tagged SIRT1 (156 to 664 amino acid residues) (unknown origin) expressed in Escherichia coli BL21(DE3) using ac-RHKKac-AMC as substrate at 50 uM after 45 mins by fluorimetric analysis relative to control. In outline: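 Fluorogenic deacetylation screen: 1 μM SIRT1 with 750 μM NAD⁺ and 31.25 μM ac-RHKK_ac-AMC in Tris buffer (25 mM Tris, 137 mM NaCl, 2.7 mM KCl, 1 mM MgCl₂, pH 8.0). Compounds at 50 μM from DMSO stocks; DMSO alone as blank. Trypsin then releases AMC from deacetylated peptide; fluorescence read at 340/490 nm.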

Data set [7] concerns NAD-dependent protein deacetylase sirtuin-1 (Homo sapiens), Q96EB6 [UNDEFINED MUTATION]. The data set is described as follows: Ratio of EC50 for SIRT1 Q345A mutant (unknown origin) to EC50 for wild type SIRT1 (unknown origin).
The subject of data set [8] is T2, NAD-dependent protein deacetylase sirtuin-1 (Homo sapiens), Q96EB6 [V445A].
T2 sequence (whole entry): T1 sequence (whole entry) with V445A
The data set is described as follows: Activation of SIRT1 V445A mutant (unknown origin) at 10 uM relative to control.

In data set [9] the target is T3, NAD-dependent protein deacetylase sirtuin-1 (Homo sapiens, UniProt Q96EB6).
T3 sequence (Q96EB6 whole entry): T1 sequence (whole entry)
The data set is described as follows: Activation of N-terminal His6-tagged SIRT1 (156 to 664 amino acid residues) (unknown origin) expressed in Escherichia coli BL21(DE3) using ac-RHKKac-AMC as substrate after 45 mins by fluorometric analysis.

A short description of data set [10]: Stability of the compound in cultured medium at 100 uM after 30 mins. The class given is physicochemical. Particulars: 0.5 h. The method in brief:
as §1

Data set [11] concerns the target T1, NAD-dependent protein deacetylase sirtuin-1 (Homo sapiens). Put plainly: Activation of SIRT1 in human MCF7 cells assessed as reduction in doxorubicin-induced acetyl-p53 level at 60 uM after 6 hrs by Western blotting analysis. Format: cell-based. The method in brief:
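MCF-7 cells were seeded at 1 × 10⁵ per well in DMEM with 10% FCS and grown 24 h at 37 °C, 5% CO₂. Graded compound concentrations were added together with 0.1 μM TSA and 5 μM doxorubicin for 6 h. Lysate (50 μg protein) was run on a 9% gel and blotted with an anti-acetyl-p53 (Lys382) polyclonal antibody at 4 °C overnight, then HRP anti-rabbit IgG with chemiluminescence.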
A general note: Immunoblotting shows a protein as a band on a membrane.

Another data set deals with MCF7. Put plainly: Drug uptake in human MCF7 cells at 100 uM measured at 30 mins. Format: ADME, cell-based. Particulars: mcf7, 0.5 h. The method in brief:
as §1

Data set [12] relates to T4, NAD-dependent protein deacetylase sirtuin-1 (Homo sapiens), Q96EB6 [Q345A].
T4 sequence (whole entry): T1 sequence (whole entry) with Q345A
Put plainly: Activation of SIRT1 Q345A mutant (unknown origin) at 10 uM relative to control.

Changes are numbered by the printed parent chain. Activity calls are given as the source filed them. No cut-off for these calls is given here.

NAD-dependent protein deacetylase sirtuin-1 (Homo sapiens, UniProt Q96EB6, Q345A), sequence (Q96EB6 2-747 Q345A limits assumed): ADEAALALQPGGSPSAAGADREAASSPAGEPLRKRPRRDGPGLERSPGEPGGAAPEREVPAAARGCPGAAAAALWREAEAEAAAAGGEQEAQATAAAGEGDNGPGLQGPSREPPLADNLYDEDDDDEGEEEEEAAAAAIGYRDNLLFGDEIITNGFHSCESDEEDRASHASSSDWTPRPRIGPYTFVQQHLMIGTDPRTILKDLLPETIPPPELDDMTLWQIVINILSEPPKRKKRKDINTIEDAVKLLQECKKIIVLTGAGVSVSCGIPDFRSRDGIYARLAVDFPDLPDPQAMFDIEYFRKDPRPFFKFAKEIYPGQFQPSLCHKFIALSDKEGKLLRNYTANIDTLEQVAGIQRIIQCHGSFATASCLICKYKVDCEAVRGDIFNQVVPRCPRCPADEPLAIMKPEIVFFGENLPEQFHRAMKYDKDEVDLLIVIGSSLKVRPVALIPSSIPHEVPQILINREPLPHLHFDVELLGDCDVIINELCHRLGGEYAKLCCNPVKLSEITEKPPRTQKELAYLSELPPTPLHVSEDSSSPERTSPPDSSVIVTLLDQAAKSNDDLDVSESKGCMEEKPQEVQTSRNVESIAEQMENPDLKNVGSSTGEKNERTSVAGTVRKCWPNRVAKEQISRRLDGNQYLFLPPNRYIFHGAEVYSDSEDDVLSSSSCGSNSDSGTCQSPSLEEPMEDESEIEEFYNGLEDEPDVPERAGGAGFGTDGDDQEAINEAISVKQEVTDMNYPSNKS
NAD-dependent protein deacetylase sirtuin-1 (Homo sapiens, UniProt Q96EB6, V445A), sequence (Q96EB6 2-747 V445A limits assumed): as the sequence (Q96EB6 2-747 Q345A limits assumed) above, with A344Q, V444A counted along it

For orientation: EC50 means the concentration needed to bring the measured effect to its halfway point. Higher therefore signals a need for much substance. For `O=C(N/N=C/c1cc(Br)c(O)c(Br)c1O)c1ccc2cc(Br)ccc2c1`, the figures for the Stability entry in data set [1], in data set [5] and in data set [10] were “Stable”, 20 µM and “Stable”, respectively. In addition, the EC50 turned out to be 4.8 µM in data set [2], 12.2 µM in data set [4] and 2.7 µM in [9]. In addition, the values for the Ratio EC50 in data set [3] and in data set [7] were 2 and 4, respectively. Besides, the max activation was found to be 647% in [6], 353% in [8] and 237% in data set [12]. For the same compound, the outcome in data set [11] was inactive. Besides, the Drug uptake result in the data set with MCF7 is reported as “Active”.

These data come from ChEMBL document CHEMBL2331243, “Discovery and mechanism study of SIRT1 activators that promote the deacetylation of fluorophore-labeled substrate” (J Med Chem, 2013).
